The values that follow come from PMC7614804 (Journal of medicinal chemistry, 2022).

Test [1] has as its target T1, Pa MurB (Pseudomonas aeruginosa, UniProt Q9HZM7).
T1 sequence (Q9HZM7 1-339): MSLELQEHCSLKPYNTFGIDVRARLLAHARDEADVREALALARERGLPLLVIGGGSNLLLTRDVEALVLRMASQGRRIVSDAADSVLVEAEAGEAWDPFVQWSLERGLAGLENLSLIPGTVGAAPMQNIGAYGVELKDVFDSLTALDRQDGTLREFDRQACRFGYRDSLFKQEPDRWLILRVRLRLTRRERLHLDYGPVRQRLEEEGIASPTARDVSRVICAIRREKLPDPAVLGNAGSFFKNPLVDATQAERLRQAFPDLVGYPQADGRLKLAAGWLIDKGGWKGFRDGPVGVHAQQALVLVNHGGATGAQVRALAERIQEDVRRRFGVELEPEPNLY
The test is described as follows: Surface plasmon resonance. The test is classed as binding. Summed up:
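Pa MurB amine-coupled to a CM5 chip. Running buffer: 10 mM NaPO4 pH 7, 150 mM NaCl, 2% DMSO, 25 °C. Each test compound at 1 mM in running buffer was injected for 30 s at […], with 320 s dissociation. Each was run twice, in reverse orders, with solvent correction. Response units were compared visually with those of the initial pyrazole fragment hit.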
A general note: Surface plasmon resonance follows binding to a sensor surface in real time, without labels.

For test [2], the target named is T1, Pa MurB. The test can be described thus: Isothermal titration calorimetry. The class given is binding. The essentials:
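ITC at 25 °C. Pa MurB was dialysed overnight at 4 °C into 25 mM Tris-HCl pH 8.0, 150 mM NaCl; cell and syringe solutions were in the same buffer with 5% DMSO final. Usually 50 μM MurB with 3.0 mM fragment; some runs used 1.0 or 0.5 mM ligand or 200 μM MurB. A 0.4 μL first injection was discarded, then 28 × 1.5 μL every 120 s. One-site fit; LE = −(RTlnKd)/heavy atoms, in kcal/mol per heavy atom.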

Setting [3] is: Table 3, RU of fragment at 1 mM compared with RU of fragment 4, n = 2.
[4] abbreviates: Table 3, LE = –(RTlnKd)/(number of heavy atoms).
The mark [5] stands for this setting: Table 4, RU of fragment at 1 mM compared with RU of fragment 4, n = 2.
Where [6] appears, read: Table 4, LE = −(RTlnKd)/(number of heavy atoms).
The mark [7] stands for this setting: Kd(μM) ITC, Table 4, 50 μM MurB, 3.0 mM fragment, fragment 41: 200 μM MurB.
Where [8] appears, read: Table 5, RU of compound at 1.0 mM compared with RU of fragment 4, n = 2.
[9] abbreviates: Table 5, LE = −(RTlnKd)/(number of heavy atoms).
Where [10] appears, read: Table 6, RU of fragment at 1.0 mM compared with RU of fragment 4, n = 2.
The mark [11] stands for this setting: Table 6, LE = −(RTlnKd)/(number of heavy atoms).

For `Cc1c(C(=O)O)nnn1-c1ccccc1` [Fragment 19], the “SPR RU>RUf4 1.0 mM” value on Pa MurB [1] (setting [3]) is “no”. The molecule also gave a Kd at Pa MurB [2] (Kd(μM) ITC, Table 3, 50 μM MurB, 3.0 mM fragment) of 877 ± 154 µM. In addition, the LE on Pa MurB [2] (setting [4]) was 0.28 kcal/mol per heavy atom.

For the molecule `Cc1cc(C(=O)O)c(C)n1-c1ccccc1` [Fragment 20], at Pa MurB [1] (setting [3]), the “SPR RU>RUf4 1.0 mM” value is recorded as “yes”. Further, at Pa MurB [2] (setting [4]), the LE is 0.34 kcal/mol per heavy atom.

As to `Cc1nc(C(=O)O)c(C)n1-c1ccccc1` [Fragment 21], at Pa MurB [1] (setting [3]), the “SPR RU>RUf4 1.0 mM” value is listed as “no”.

`Cc1cc(C(=O)O)c(C(F)(F)F)n1-c1ccccc1` [Fragment 22]: at Pa MurB [1] (setting [3]), the “SPR RU>RUf4 1.0 mM” value is “yes”. The molecule further gave an LE on Pa MurB [2] (setting [4]) of 0.28 kcal/mol per heavy atom.

`Cc1c(C(=O)O)cc(CCO)n1-c1ccccc1` [Fragment 23] displayed a Kd at Pa MurB [2] (Kd (ITC)) of 208 ± 15 µM. This molecule showed an LE at Pa MurB [2] (setting [4]) of 0.28 kcal/mol per heavy atom.

For the molecule `O=C(O)c1cnn(-c2ccccc2Cl)c1C(F)(F)F` [Fragment 30], the “SPR RU>RUf4 1.0 mM” value at Pa MurB [1] (setting [5]) is reported as “yes”. Further, the LE on Pa MurB [2] (setting [6]) is given as 0.27 kcal/mol per heavy atom.

In the case of `O=C(O)c1cnn(-c2ccccc2Br)c1C(F)(F)F` [Fragment 31], the “SPR RU>RUf4 1.0 mM” value on Pa MurB [1] (setting [5]) is on record as “yes”. At Pa MurB [2] (setting [6]), the LE came out at 0.29 kcal/mol per heavy atom.

Regarding `Cc1ccccc1-n1ncc(C(=O)O)c1C(F)(F)F` [Fragment 32], the “SPR RU>RUf4 1.0 mM” value on Pa MurB [1] (setting [5]) is on record as “yes”. Besides, at Pa MurB [2] (setting [6]), the LE worked out at 0.31 kcal/mol per heavy atom.

Regarding `COc1ccc(-n2ncc(C(=O)O)c2C(F)(F)F)cc1` [Fragment 35], at Pa MurB [1] (setting [5]), the “SPR RU>RUf4 1.0 mM” value was “no”.

Take `Cc1cc([N+](=O)[O-])ccc1-n1ncc(C(=O)O)c1C(F)(F)F` [Fragment 36]: at Pa MurB [1] (setting [5]), the “SPR RU>RUf4 1.0 mM” value is on record as “yes”. Besides, the affinity at Pa MurB [2] (setting [7]), expressed as Kd, was 208 ± 28 µM. Moreover, the LE at Pa MurB [2] (setting [6]) turned out to be 0.23 kcal/mol per heavy atom.

With `Cc1cccc(-n2ncc(C(=O)O)c2C(F)(F)F)c1C` [Fragment 38], the “SPR RU>RUf4 1.0 mM” value at Pa MurB [1] (setting [5]) is on record as “yes”. Besides, the Kd on Pa MurB [2] (setting [7]) came out at 99 ± 7.2 µM. Besides, on Pa MurB [2] (setting [6]), the LE turned out to be 0.27 kcal/mol per heavy atom.

With `Cc1ccc(-n2ncc(C(=O)O)c2C(F)(F)F)c(C)c1` [Fragment 39], the “SPR RU>RUf4 1.0 mM” value at Pa MurB [1] (setting [5]) was “yes”. At Pa MurB [2] (setting [7]), this molecule returned a dissociation constant Kd of 85.5 ± 8 µM. This molecule also yielded an LE at Pa MurB [2] (setting [6]) of 0.28 kcal/mol per heavy atom.

In the case of `Cc1ccc(C)c(-n2ncc(C(=O)O)c2C(F)(F)F)c1` [Fragment 40], the “SPR RU>RUf4 1.0 mM” value on Pa MurB [1] (setting [5]) is listed as “yes”. Also, the LE at Pa MurB [2] (setting [6]) amounted to 0.26 kcal/mol per heavy atom.

On to `Cc1cccc(C)c1-n1ncc(C(=O)O)c1C(F)(F)F` [Fragment 41], for which, at Pa MurB [2] (setting [6]), the LE was 0.31 kcal/mol per heavy atom.

On to `O=C(O)c1cnn(-c2c(Cl)cccc2Cl)c1C(F)(F)F` [Fragment 42], for which the “SPR RU>RUf4 1.0 mM” value on Pa MurB [1] (setting [5]) is “yes”. Moreover, at Pa MurB [2] (setting [7]), binding was characterised by a dissociation constant (Kd) of 60.2 ± 4.4 µM. At Pa MurB [2] (setting [6]), this molecule gave an LE of 0.29 kcal/mol per heavy atom.

Regarding `O=C(O)c1cnn(-c2ccc(Cl)c(Cl)c2)c1C(F)(F)F` [Fragment 43, 1-(3,4-Dichlorophenyl)-5-(trifluoromethyl)-1H-pyrazole-4-carboxylic Acid], the “SPR RU>RUf4 1.0 mM” value on Pa MurB [1] (setting [5]) is on record as “yes”. Further, the LE on Pa MurB [2] (setting [6]) is recorded as 0.31 kcal/mol per heavy atom.

In the case of `Cc1cc(Cl)c(Cl)cc1-n1ncc(C(=O)O)c1C(F)(F)F` [Fragment 44], the “SPR RU>RUf4 1.0 mM” value at Pa MurB [1] (setting [8]) is “yes”. This molecule returned an LE on Pa MurB [2] (setting [9]) of 0.35 kcal/mol per heavy atom.

For the molecule `Cc1c(-n2ncc(C(=O)O)c2C(F)(F)F)ccc(Cl)c1Cl` [Fragment 45], the “SPR RU>RUf4 1.0 mM” value at Pa MurB [1] (setting [8]) is listed as “yes”. Also, on Pa MurB [2] (setting [9]), the LE is 0.32 kcal/mol per heavy atom.

Regarding `Cc1ccccc1-n1c(C)cc(C(=O)O)c1C` [Fragment 46], the “SPR RU>RUf4 1.0 mM” value on Pa MurB [1] (setting [8]) is on record as “yes”. Also, the LE at Pa MurB [2] (setting [9]) amounted to 0.34 kcal/mol per heavy atom.

In the case of `Cc1cccc(C)c1-n1c(C)cc(C(=O)O)c1C` [Fragment 47], the “SPR RU>RUf4 1.0 mM” value at Pa MurB [1] (setting [8]) is “no”. This molecule displayed an LE on Pa MurB [2] (setting [9]) of 0.32 kcal/mol per heavy atom.

As to `Cc1cc(C(=O)O)c(C)n1-c1ccc(Cl)c(Cl)c1` [Fragment 48], the “SPR RU>RUf4 1.0 mM” value at Pa MurB [1] (setting [8]) is given as “no”. On Pa MurB [2] (setting [9]), the LE stood at 0.33 kcal/mol per heavy atom.

For `Cc1cc(C(=O)O)c(C)n1-c1cccc(Cl)c1` [Fragment 49], the “SPR RU>RUf4 1.0 mM” value on Pa MurB [1] (setting [8]) was “yes”.

As to `Cc1cc(C(=O)O)c(C)n1-c1ccc(Cl)cc1` [Fragment 50], on Pa MurB [1] (setting [8]), the “SPR RU>RUf4 1.0 mM” value is “no”.

In the case of `Cc1cc(Cl)c(Cl)cc1-n1c(C)cc(C(=O)O)c1C` [Fragment 51], on Pa MurB [2] (setting [9]), the LE came to 0.33 kcal/mol per heavy atom.

The molecule `Cc1c(-n2c(C)cc(C(=O)O)c2C)ccc(Cl)c1Cl` [Fragment 52] displayed an LE on Pa MurB [2] (setting [9]) of 0.33 kcal/mol per heavy atom.

With `Cc1ccccc1-n1c(C)cc(C(=O)O)c1C(F)(F)F` [Fragment 53], the “SPR RU>RUf4 1.0 mM” value on Pa MurB [1] (setting [8]) was “yes”. On Pa MurB [2] (setting [9]), this molecule gave an LE of 0.30 kcal/mol per heavy atom.

`Cc1cc(Cl)c(Cl)cc1-n1c(C)cc(C(=O)O)c1C(F)(F)F` [Fragment 54]: the LE at Pa MurB [2] (setting [9]) is 0.32 kcal/mol per heavy atom.

For `Cc1c(-n2c(C)cc(C(=O)O)c2C(F)(F)F)ccc(Cl)c1Cl` [Fragment 55], the “SPR RU>RUf4 1.0 mM” value at Pa MurB [1] (setting [8]) is “yes”. For the same molecule, the LE at Pa MurB [2] (setting [9]) was found to be 0.31 kcal/mol per heavy atom.

In the case of `CS(=O)(=O)NC(=O)c1cnn(-c2ccccc2)c1C(F)(F)F` [Fragment 59], on Pa MurB [1] (setting [10]), the “SPR RU>RUf4 1.0 mM” value is recorded as “no”.

As for `O=C(NS(=O)(=O)c1ccccc1)c1cnn(-c2ccccc2)c1C(F)(F)F` [Fragment 60], on Pa MurB [1] (setting [10]), the “SPR RU>RUf4 1.0 mM” value was “yes”. Also, the Kd was determined as 320 ± 60 µM at Pa MurB [2] (Kd (ITC)) and 324 ± 59 µM at Pa MurB [2] (Kd(μM) ITC, Table 6, 50 μM Pa MurB, 3.0 mM fragment). The same molecule had an LE at Pa MurB [2] (setting [11]) of 0.18 kcal/mol per heavy atom.

Turning to `Cc1cccc(C)c1-n1ncc(C(=O)NS(=O)(=O)c2ccccc2)c1C(F)(F)F` [Fragment 62], at Pa MurB [1] (setting [10]), the “SPR RU>RUf4 1.0 mM” value was “yes”. At Pa MurB [2] (setting [11]), this molecule came in with an LE of 0.22 kcal/mol per heavy atom.

For the molecule `Cc1cc(Cl)c(Cl)cc1-n1ncc(C(=O)NS(=O)(=O)c2ccccc2)c1C(F)(F)F` [Fragment 64], the LE at Pa MurB [2] (setting [11]) is on record as 0.22 kcal/mol per heavy atom.

By Kd is commonly meant a measure of binding affinity in units of concentration. Low values mean tighter binding, high ones weaker binding.
